Test [1] addresses T1, Neuronal acetylcholine receptor subunit alpha-7 (Rattus norvegicus, UniProt Q05941). Put plainly: Binding affinity to rat alpha7 nAChR.
Test [2] deals with Neuronal acetylcholine receptor; alpha4/beta2 (Rattus norvegicus, UniProt P09483+P12390). Kind of test: Binding affinity to rat alpha4beta2 nAChR.
Test [3] addresses Neuronal acetylcholine receptor subunit alpha-7 (Mus musculus, UniProt P49582).
Test [4] addresses T1, Neuronal acetylcholine receptor subunit alpha-7. Put plainly: Agonist activity at rat alpha7 nAChR expressed in Xenopus laevis oocytes by two-electrode voltage clamp assay. The format is functional, cell-based, Oocyte. A general note: In two-electrode clamp one electrode senses voltage and the other passes current.
Test [5] has the same target. Kind of test: Binding affinity to rat alpha7 nAChR expressed in Xenopus laevis oocytes. The format is cell-based, Oocyte.
Test [6] is filed under the species Homo sapiens. Put plainly: Ratio of EC50 for human nAChR alpha6/alpha3beta2beta3 V273S mutant to Ki for human alpha6/alpha3beta2beta3 nAChR.
Test [7] is described as follows: Agonist activity at human nAChR alpha6/alpha3beta2beta3 V273S mutant expressed in HEK293T cells by FLIPR. In kind it is functional, cell-based. Conditions: HEK-293T.
Test [8] in a line: Agonist activity at human nAChR alpha6/alpha3beta2beta3 V273S mutant expressed in HEK293T cells by FLIPR relative to 10 uM nicotine. In kind it is functional, HEK-293T.
In test [9] the target is Nicotinic acetylcholine receptor alpha6/alpha3/beta2/beta3 (Rattus norvegicus, UniProt P04757+P12390+P12391+P43143). Kind of test: Agonist activity at alpha6/alpha3beta2beta3 nAChR in Sprague-Dawley rat striatal synaptosomes assessed as induction of dopamine release. In kind it is functional, subcellular, Brain.
In test [10] the target is Nicotinic acetylcholine receptor alpha6/alpha3/beta2/beta3 (Rattus norvegicus) (UniProt P04757+P12390+P12391+P43143). Kind of test: Agonist activity at alpha6/alpha3beta2beta3 nAChR in Sprague-Dawley rat striatal synaptosomes assessed as induction of dopamine release relative to 10 uM nicotine. The conditions noted are these: Brain. The format is functional, subcellular.

The nature of test [11]: Agonist activity at rat alpha7 nAChR T6'S59 mutant expressed in rat GH4C1 cells by whole cell voltage clamp based electrophysiology method. The format is functional. Conditions: GH4-C1. An outline of the steps:
(§1)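 Whole-cell voltage clamp at -60 mV, room temperature (22 ± 1 °C), one cell per agonist load, Dynaflow fast application. Agonist applied 1 s for α4β2 and 0.5 s for α7, with 30 s washout. Tris-based pipette solution, pH 7.3. Concentration-response data fitted to the Hill equation, with α4β2 fitted as the sum of two Hill equations. Max % relative to 1 mM ACh.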

The nature of test [12]: Agonist activity at rat alpha7 nAChR T6'S59 mutant expressed in rat GH4C1 cells by whole cell voltage clamp based electrophysiology method relative to 1 mM acetylcholine. In kind it is functional, GH4-C1. The method, boiled down:
as §1

In test [13] the target is T2, Neuronal acetylcholine receptor; alpha4/beta2 (Homo sapiens, UniProt P17787+P43681). Put plainly: Agonist activity at human alpha4beta2 nAChR expressed in human SH-EP1 cells by whole cell voltage clamp based electrophysiology method. In kind it is functional. An outline of the steps:
as §1

Test [14] concerns the target T2, Neuronal acetylcholine receptor; alpha4/beta2. Kind of test: Agonist activity at human alpha4beta2 nAChR expressed in human SH-EP1 cells by whole cell voltage clamp based electrophysiology method relative to 1 mM acetylcholine. The format is functional. The method, boiled down: as §1
Test [15] addresses T3, Neuronal acetylcholine receptor; alpha3/beta4 (Homo sapiens, UniProt P30926+P32297). Kind of test: Agonist activity at human alpha3beta4 nAChR expressed in human SH-SY5Y cells assessed as increase in calcium flux by FLIPR. In kind it is functional, cell-based. In general terms: Calcium assays in cells follow changes in intracellular calcium, usually with a dye or a luminescent sensor.

In test [16] the target is T3, Neuronal acetylcholine receptor; alpha3/beta4. Put plainly: Agonist activity at human alpha3beta4 nAChR expressed in human SH-SY5Y cells assessed as increase in calcium flux by FLIPR relative to 10 uM nicotine. The format is functional, cell-based.
Test [17] deals with T2, Neuronal acetylcholine receptor; alpha4/beta2. Kind of test: Agonist activity at human alpha4beta2 nAChR low sensitivity form expressed in human SH-EP1 cells assessed as increase in calcium flux by FLIPR. In kind it is functional, cell-based.
Test [18] shares this target. Put plainly: Agonist activity at human alpha4beta2 nAChR low sensitivity form expressed in human SH-EP1 cells assessed as increase in calcium flux by FLIPR relative to 10 uM nicotine. The format is functional, cell-based.
Test [19] shares this target. Kind of test: Agonist activity at human alpha4beta2 nAChR high sensitivity form expressed in human SH-EP1 cells assessed as increase in calcium flux by FLIPR. In kind it is functional, cell-based.
Test [20] has the same target. Kind of test: Agonist activity at human alpha4beta2 nAChR high sensitivity form expressed in human SH-EP1 cells assessed as increase in calcium flux by FLIPR relative to 10 uM nicotine. In kind it is functional, cell-based.
The species entered for test [21] is Homo sapiens. Put plainly: Selectivity index, ratio of Ki for human alpha3beta4 nAChR to Ki for human alpha4beta2 nAChR.
For test [22], the target named is T3, Neuronal acetylcholine receptor; alpha3/beta4. Put plainly: Displacement of [3H]epibatidine from human alpha3beta4 nAChR expressed in human SH-SY5Y cells. The format is cell-based. The method, boiled down: (§2)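 Binding to membranes from the cell lines: homogenised in PBS pH 7.4, spun at 40000g for 20 min at 4 °C, then incubated 2 h on ice in PBS with competitor (0.001 nM to 100 μM) and radioligand. Filters washed in ice-cold PBS and counted by scintillation. IC50 from nonlinear regression; Ki by Cheng-Prusoff. Minimum of three assays, ± SEM.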
For orientation: Loss of bound radioactivity is the signal in a displacement assay; it reports binding, not function.

For test [23], the target named is Neuronal acetylcholine receptor subunit alpha-7 (Homo sapiens, UniProt P36544). Kind of test: Displacement of [3H]epibatidine from human alpha7 nAChR expressed in human HEK/RIC3 cells. The format is cell-based. An outline of the steps:
as §2

Test [24] addresses T2, Neuronal acetylcholine receptor; alpha4/beta2. Put plainly: Displacement of [3H]nicotine from human alpha4beta2 nAChR expressed in human SH-EP1 cells. In kind it is cell-based. An outline of the steps:
as §2

In test [25] the target is Neuronal acetylcholine receptor; alpha3/alpha6/beta2/beta3 (Homo sapiens, UniProt P17787+P32297+Q05901+Q15825). Kind of test: Displacement of [3H]epibatidine from human alpha6/alpha3beta2beta3 nAChR expressed in HEK293T cells.

pEC50, pKi: −log10 of the molar value.

Usually pKi stands for the negative decadic logarithm of the Ki, by convention in mol/L. One may read the pEC50 as the EC50 on a negative log10 scale, so that one unit is a factor of ten.

T1 sequence (Q05941 whole entry): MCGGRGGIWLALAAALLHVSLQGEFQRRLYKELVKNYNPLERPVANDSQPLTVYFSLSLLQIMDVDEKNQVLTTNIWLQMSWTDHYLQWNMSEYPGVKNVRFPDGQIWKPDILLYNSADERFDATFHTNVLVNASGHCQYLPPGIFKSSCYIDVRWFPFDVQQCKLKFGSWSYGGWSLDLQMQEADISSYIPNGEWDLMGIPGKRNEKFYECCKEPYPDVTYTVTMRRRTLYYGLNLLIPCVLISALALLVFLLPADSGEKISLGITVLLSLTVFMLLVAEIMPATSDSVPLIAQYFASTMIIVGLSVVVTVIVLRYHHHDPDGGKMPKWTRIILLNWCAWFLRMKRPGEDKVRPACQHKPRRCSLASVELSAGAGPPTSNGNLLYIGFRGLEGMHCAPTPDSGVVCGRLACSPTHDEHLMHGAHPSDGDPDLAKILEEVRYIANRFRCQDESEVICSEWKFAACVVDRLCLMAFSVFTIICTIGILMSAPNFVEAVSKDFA
T2 sequence (P17787 whole entry): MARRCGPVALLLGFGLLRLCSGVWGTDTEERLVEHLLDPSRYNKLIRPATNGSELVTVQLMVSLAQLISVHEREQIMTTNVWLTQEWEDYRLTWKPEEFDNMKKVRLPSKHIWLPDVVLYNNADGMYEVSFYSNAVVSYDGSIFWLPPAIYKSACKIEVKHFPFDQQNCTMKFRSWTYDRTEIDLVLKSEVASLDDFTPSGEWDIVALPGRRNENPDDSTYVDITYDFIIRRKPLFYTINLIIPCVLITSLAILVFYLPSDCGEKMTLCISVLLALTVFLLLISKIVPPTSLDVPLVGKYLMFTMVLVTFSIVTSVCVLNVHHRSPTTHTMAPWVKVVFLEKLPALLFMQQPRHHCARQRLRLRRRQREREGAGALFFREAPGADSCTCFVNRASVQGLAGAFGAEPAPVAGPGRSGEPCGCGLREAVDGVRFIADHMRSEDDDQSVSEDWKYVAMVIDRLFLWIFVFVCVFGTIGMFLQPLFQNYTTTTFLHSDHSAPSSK
T2 sequence (P43681 whole entry): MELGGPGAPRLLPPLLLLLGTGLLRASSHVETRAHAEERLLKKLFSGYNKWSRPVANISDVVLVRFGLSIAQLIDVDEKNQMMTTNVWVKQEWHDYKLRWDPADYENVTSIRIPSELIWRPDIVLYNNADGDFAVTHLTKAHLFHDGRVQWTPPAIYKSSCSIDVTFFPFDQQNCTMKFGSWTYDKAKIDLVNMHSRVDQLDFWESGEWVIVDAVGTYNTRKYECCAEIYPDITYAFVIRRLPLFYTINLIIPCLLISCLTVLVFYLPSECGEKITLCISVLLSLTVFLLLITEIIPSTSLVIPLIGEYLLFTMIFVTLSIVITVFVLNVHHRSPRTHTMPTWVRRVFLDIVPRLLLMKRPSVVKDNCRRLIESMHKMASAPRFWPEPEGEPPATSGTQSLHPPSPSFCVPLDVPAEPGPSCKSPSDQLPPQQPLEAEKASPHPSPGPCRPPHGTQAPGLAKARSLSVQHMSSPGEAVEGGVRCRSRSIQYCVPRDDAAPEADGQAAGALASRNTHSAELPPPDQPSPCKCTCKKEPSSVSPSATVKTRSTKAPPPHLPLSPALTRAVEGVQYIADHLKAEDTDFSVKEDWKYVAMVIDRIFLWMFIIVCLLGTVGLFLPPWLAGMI
T3 sequence (P30926 whole entry): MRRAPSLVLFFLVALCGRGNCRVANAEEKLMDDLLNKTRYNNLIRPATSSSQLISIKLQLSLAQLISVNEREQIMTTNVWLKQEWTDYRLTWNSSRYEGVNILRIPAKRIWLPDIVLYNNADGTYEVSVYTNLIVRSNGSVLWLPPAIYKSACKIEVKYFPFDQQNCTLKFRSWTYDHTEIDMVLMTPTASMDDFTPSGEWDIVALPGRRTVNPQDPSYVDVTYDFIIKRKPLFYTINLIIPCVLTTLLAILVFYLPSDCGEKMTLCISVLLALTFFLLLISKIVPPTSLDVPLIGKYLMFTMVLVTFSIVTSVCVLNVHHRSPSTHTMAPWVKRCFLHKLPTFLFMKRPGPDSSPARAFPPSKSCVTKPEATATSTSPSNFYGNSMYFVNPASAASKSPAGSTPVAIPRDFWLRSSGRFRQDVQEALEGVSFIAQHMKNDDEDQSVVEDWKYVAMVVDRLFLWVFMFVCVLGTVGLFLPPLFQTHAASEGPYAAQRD
T3 sequence (P32297 whole entry): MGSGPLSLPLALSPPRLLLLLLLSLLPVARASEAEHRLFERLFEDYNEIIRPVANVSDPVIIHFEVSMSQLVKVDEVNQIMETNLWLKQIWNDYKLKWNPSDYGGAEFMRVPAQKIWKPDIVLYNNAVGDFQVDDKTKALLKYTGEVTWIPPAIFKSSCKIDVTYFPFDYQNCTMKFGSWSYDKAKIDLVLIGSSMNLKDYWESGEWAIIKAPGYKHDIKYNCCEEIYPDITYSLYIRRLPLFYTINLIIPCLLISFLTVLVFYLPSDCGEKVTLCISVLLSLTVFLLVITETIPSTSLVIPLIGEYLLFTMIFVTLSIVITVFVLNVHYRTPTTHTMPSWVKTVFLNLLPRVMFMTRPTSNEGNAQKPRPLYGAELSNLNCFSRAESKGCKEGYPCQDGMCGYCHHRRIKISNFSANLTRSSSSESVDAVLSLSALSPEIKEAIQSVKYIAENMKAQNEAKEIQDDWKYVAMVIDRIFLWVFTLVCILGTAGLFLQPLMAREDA
Sequence of Neuronal acetylcholine receptor; alpha4/beta2 (Rattus norvegicus, UniProt P09483+P12390) (P09483 whole entry): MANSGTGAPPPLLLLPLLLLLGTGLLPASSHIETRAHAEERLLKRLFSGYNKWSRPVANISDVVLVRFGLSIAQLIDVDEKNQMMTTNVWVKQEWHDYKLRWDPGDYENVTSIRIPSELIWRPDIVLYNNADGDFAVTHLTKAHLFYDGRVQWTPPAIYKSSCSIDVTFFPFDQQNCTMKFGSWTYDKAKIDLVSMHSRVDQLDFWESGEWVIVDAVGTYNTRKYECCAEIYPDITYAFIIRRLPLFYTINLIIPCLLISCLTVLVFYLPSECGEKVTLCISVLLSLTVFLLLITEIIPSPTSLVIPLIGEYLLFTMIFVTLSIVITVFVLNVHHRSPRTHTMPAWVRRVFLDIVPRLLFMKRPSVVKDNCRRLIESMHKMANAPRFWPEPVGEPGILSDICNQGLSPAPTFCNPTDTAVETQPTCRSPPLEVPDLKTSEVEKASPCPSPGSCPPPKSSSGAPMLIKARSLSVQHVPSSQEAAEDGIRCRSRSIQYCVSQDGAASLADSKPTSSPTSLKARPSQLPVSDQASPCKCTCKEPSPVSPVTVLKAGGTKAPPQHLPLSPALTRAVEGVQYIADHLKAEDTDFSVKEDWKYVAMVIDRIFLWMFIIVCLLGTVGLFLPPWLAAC
Sequence of Neuronal acetylcholine receptor; alpha4/beta2 (Rattus norvegicus, UniProt P09483+P12390) (P12390 whole entry): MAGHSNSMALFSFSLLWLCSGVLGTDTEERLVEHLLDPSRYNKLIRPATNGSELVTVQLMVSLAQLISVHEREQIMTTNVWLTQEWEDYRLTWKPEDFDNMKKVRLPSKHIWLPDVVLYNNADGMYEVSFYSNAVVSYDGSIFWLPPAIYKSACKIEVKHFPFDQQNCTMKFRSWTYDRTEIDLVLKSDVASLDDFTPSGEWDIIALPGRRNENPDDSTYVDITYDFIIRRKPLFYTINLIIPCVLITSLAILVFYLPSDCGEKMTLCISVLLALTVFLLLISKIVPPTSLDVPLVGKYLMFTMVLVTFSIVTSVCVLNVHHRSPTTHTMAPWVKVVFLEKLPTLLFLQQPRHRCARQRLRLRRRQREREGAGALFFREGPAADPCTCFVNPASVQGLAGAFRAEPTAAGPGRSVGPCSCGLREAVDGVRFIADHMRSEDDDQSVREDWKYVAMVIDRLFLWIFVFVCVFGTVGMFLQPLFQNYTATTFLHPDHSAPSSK
Sequence of Neuronal acetylcholine receptor subunit alpha-7 (Homo sapiens, UniProt P36544) (P36544 whole entry): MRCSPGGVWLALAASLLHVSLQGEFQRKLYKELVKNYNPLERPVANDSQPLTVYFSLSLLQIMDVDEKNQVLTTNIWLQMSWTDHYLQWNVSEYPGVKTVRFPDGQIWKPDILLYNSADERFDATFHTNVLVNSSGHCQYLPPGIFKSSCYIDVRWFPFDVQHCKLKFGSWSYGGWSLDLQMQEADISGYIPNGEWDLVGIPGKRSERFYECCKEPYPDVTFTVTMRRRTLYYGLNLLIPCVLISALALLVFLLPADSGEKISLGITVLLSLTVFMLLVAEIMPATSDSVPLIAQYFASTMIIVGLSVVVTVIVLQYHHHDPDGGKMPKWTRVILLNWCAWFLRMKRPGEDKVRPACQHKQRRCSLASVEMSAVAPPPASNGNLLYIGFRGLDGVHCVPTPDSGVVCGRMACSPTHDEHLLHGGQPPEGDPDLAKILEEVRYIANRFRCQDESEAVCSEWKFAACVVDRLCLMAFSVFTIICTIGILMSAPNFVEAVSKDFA
Sequence of Neuronal acetylcholine receptor subunit alpha-7 (Mus musculus, UniProt P49582) (P49582 whole entry): as the sequence (Q05941 whole entry) above, with G4R, A424T counted along it

With `O=c1cccc2n1C[C@@H]1CNC[C@H]2C1` [CYTISINICLINE], the pKi is 5.10 in test [1] and 9.00 in test [2].
`CN1CCC[C@H]1c1cccnc1` [NICOTINE] had a pKi in test [3] of 6.61.
For the molecule `c1cnc2cc3c(cc2n1)[C@@H]1CNC[C@H]3C1` [VARENICLINE], the pEC50 in test [4] is 4.74. This molecule also gave a pKi in test [5] of 6.52.
With `C1=C(c2cccnc2)C[C@@H]2CNC[C@H]1C2`, the Ratio in the test filed under Homo sapiens [6] is 15. Besides, the pEC50 was 7.82 in test [7]; 8.85 in test [9]; 7.70 in [11]; 7.30 in test [13]; 7.14 in [15]; 7.46 in test [17]. In addition, the pEC50 in test [19] is 8.64. Also, the “%max” value in test [8] is 82%; in [10], 49%; in [12], 28%; in test [14] it was 32%; in [16], 139%; in test [18], 131%. Besides, the %max in test [20] was found to be 111%. The Ratio Ki in the test filed under Homo sapiens [21] came out at 230. Also, the pKi in test [22] is 7.64; in [23], 8.89; in test [24], 10.00; in test [25], 9.00.

For the origin of these results see ChEMBL document CHEMBL2176949 (J Med Chem, 2012).
